What all share (type): functional, cell-based
Assay [1] relates to Splenocyte. The assay can be described thus: Immunoregulatory activity against methotrexate-induced decrease of humoral immune response in SRBC primed BALB/c mouse splenocytes assessed as increase of antibody forming cells at 10 ug/ml after 4 days. Put shortly:
(§1)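 Female BALB/c mice, 12 weeks old, primed i.p. with 0.2 ml of 1% SRBC. Splenocytes taken 4 days later and cultured at 5×10⁶/ml in RPMI 1640 with 10% FCS, glutamine, pyruvate, 2-mercaptoethanol and antibiotics, plus 0.05 ml of 0.005% SRBC. Peptides (in Cremophor/ethanol, diluted in RPMI) added at culture start; MTX (0.25, 0.5 or 1.0 mM) added at 24 h. After 4 days, AFC counted by agar-gel local haemolysis; Student's t-test.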

For assay [2], the system named is Splenocyte. Briefly: Immunostimulatory activity in SRBC primed BALB/c mouse splenocytes assessed as humoral immune response by measuring increase of antibody forming cells at 0.25 to 1 mM after 4 days. As to conditions: 1 to 10 ug/ml, in the assay text read “at 1 to 10 ug/ml” for “at 0.25 to 1 mM”. Summed up:
as §1

Assay [3] has as its system Splenocyte. The assay can be described thus: Immunoregulatory activity against methotrexate-induced decrease of humoral immune response in SRBC primed BALB/c mouse splenocytes assessed as increase of antibody forming cells at […] after 4 days. Put shortly:
as §1

Assay [4] relates to Splenocyte. The assay can be described thus: Immunostimulatory activity in SRBC primed BALB/c mouse splenocytes assessed as humoral immune response by measuring inhibition of antibody forming cells at 10 ug/ml after 4 days. Put shortly:
(§2)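 Splenocytes from female BALB/c mice (12 weeks old) primed i.p. with 0.2 ml of 1% SRBC and harvested after 4 days. Cells cultured at 5×10⁶/ml in RPMI 1640 with 10% FCS and supplements, with 0.05 ml of 0.005% SRBC antigen. Peptide (Cremophor/ethanol stock diluted in RPMI) added at initiation, no MTX. Antibody-forming cells counted by local haemolysis in agar after 4 days; Student's t-test.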

Assay [5] relates to Splenocyte. The assay can be described thus: Immunoregulatory activity against methotrexate-induced decrease of humoral immune response in SRBC primed BALB/c mouse splenocytes assessed as increase of antibody forming cells at 1 ug/ml after 4 days. Summed up:
as §1

In assay [6] the test system is Splenocyte. Briefly: Immunostimulatory activity in SRBC primed BALB/c mouse splenocytes assessed as humoral immune response by measuring increase of antibody forming cells after 4 days. Put shortly:
as §2

Assay [7] concerns Splenocyte. The assay can be described thus: Immunoregulatory activity against methotrexate-induced decrease of humoral immune response in SRBC primed BALB/c mouse splenocytes assessed as increase of antibody forming cells at 0.1 ug/ml after 4 days. Summed up: as §1
For assay [8], the system named is Splenocyte. Briefly: Immunostimulatory activity in SRBC primed BALB/c mouse splenocytes assessed as humoral immune response by measuring increase of antibody forming cells at 1 ug/ml after 4 days. Put shortly: as §2

Calls of active or inactive are those of the source. No cut-off for these calls is given here. Peptide text beside a SMILES is read from it.

In the case of H-LVPPFFLII-OH, in the assay on Splenocyte [1], the “increase of antibody forming cells” value was “Active”. The outcome in the assay with Splenocyte [2] was inactive.

On to `CC[C@H](C)[C@H](NC(=O)[C@@H](NC(=O)[C@H](CC(C)C)NC(=O)[C@H](Cc1ccccc1)N1CCN(C(=O)[C@@H]2CCCN2C(=O)[C@@H]2CCCN2C(=O)[C@@H](NC(=O)[C@@H](N)CC(C)C)C(C)C)[C@@H](Cc2ccccc2)C1=O)[C@@H](C)CC)C(=O)O`, for which the inhibition result in the assay on Splenocyte [3] was “Active”. The outcome in the assay on Splenocyte [2] was inactive.

Regarding `CC[C@H](C)[C@@H]1NC(=O)[C@H](CC(C)C)NC(=O)[C@H](Cc2ccccc2)N2CCN(C(=O)[C@@H]3CCCN3C(=O)[C@@H]3CCCN3C(=O)[C@H](C(C)C)NC(=O)[C@H](CC(C)C)NC(=O)[C@H]([C@@H](C)CC)NC1=O)[C@@H](Cc1ccccc1)C2=O`, in the assay with Splenocyte [1], the “increase of antibody forming cells” value was “Active”. In the assay on Splenocyte [4], the inhibition result was “Active”.

On to `CC[C@H](C)[C@H](NC(=O)[C@@H](NC(=O)[C@H](CC(C)C)NC(=O)[C@@H](Cc1ccccc1)N1CCN(C(=O)[C@@H]2CCCN2C(=O)[C@@H]2CCCN2C(=O)[C@@H](NC(=O)[C@@H](N)CC(C)C)C(C)C)[C@H](Cc2ccccc2)C1=O)[C@@H](C)CC)C(=O)O`, for which the “increase of antibody forming cells” value with Splenocyte [1] was “Active”. Besides, the result in the assay on Splenocyte [2] was Active.

Take `CC[C@H](C)[C@@H]1NC(=O)[C@H](CC(C)C)NC(=O)[C@@H](Cc2ccccc2)N2CCN(C(=O)[C@@H]3CCCN3C(=O)[C@@H]3CCCN3C(=O)[C@H](C(C)C)NC(=O)[C@H](CC(C)C)NC(=O)[C@H]([C@@H](C)CC)NC1=O)[C@H](Cc1ccccc1)C2=O`: in the assay with Splenocyte [1], the “increase of antibody forming cells” value was “Active”. The inhibition result in the assay on Splenocyte [5] is “Active”.

Regarding `CC[C@H](C)[C@@H]1NC(=O)[C@H](CC(C)C)NC(=O)[C@H](Cc2ccccc2)NC(=O)[C@H](Cc2ccccc2)NC(=O)[C@@H]2CCCN2C(=O)[C@@H]2CCCN2C(=O)[C@H](C(C)C)NC(=O)[C@H](CC(C)C)NC(=O)[C@H]([C@@H](C)CC)NC1=O` (cyclo(FFLIILVPP)), in the assay with Splenocyte [1], the “increase of antibody forming cells” value is “Active”. Moreover, the Activity entry with Splenocyte [6] is “Dose-dependent effect”. Moreover, the inhibition entry in the assay on Splenocyte [5], in the assay on Splenocyte [7] and in the assay with Splenocyte [4] was “Active” in each case. For the same compound, in the assay on Splenocyte [8], the outcome was inactive.

The record behind these values is ChEMBL document CHEMBL1949620, “Cyclolinopeptide derivatives modify methotrexate-induced suppression of the humoral immune response in mice” (Eur J Med Chem, 2011).
